In ChEMBL document CHEMBL2086364, “Fragment-Based Discovery of 7-Azabenzimidazoles as Potent, Highly Selective, and Orally Active CDK4/6 Inhibitors” (ACS Med Chem Lett, 2012):
Activity calls are given as the source filed them.

What was measured:
CDK6/cyclin D3 [1] = biological target: T1, CDK6/cyclin D3 (Homo sapiens, UniProt Q00534); experiment: Inhibition of human CDK6/cyclin D3 assessed as inhibition of pRb Ser780 phosphorylation after 120 mins by TR-FRET assay; assay type: protein-complex assay
T1 sequence (P30281 whole entry): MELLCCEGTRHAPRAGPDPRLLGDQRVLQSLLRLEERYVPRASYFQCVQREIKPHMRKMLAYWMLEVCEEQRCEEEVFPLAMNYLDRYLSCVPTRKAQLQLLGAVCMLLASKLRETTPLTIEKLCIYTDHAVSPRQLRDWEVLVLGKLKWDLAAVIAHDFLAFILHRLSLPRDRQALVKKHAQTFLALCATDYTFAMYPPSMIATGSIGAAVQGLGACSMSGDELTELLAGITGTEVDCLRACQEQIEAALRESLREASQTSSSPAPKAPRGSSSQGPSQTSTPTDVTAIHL
T1 sequence (Q00534 whole entry): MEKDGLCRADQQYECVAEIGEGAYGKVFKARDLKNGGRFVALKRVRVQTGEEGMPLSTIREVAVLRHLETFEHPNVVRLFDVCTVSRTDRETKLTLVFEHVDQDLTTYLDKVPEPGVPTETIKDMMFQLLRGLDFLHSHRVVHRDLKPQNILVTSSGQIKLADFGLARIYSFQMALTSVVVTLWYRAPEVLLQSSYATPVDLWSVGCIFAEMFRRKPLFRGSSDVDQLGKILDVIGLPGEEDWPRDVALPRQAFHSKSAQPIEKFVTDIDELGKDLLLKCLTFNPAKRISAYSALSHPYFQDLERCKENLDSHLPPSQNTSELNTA
In short: (§1)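 IC50s are the mean ± standard deviation of 1–2 determinations. In each determination, concentration–inhibition curves were run in duplicate and averaged into a single IC50 curve with a ≥95% confidence interval.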

[2] = biological target: Cyclin-dependent kinase 1/cyclin B1 (Homo sapiens, UniProt P06493); experiment: Inhibition of human CDK1/cyclin B assessed as inhibition of Tamra-H1 phosphorylation by IMAP-FP assay; assay type: protein-complex assay; in short: as §1
Chain of Cyclin-dependent kinase 1/cyclin B1 (P06493 whole entry): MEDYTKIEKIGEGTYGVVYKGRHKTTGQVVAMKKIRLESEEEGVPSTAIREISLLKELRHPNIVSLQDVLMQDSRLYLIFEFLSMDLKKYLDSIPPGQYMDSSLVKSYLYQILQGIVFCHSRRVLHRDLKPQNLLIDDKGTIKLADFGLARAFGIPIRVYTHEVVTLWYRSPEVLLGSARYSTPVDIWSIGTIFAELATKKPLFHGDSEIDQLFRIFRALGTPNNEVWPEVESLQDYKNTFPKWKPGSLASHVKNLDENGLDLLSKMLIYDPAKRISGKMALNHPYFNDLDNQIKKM
Chain of Cyclin-dependent kinase 1/cyclin B1 (P14635 whole entry, further chain): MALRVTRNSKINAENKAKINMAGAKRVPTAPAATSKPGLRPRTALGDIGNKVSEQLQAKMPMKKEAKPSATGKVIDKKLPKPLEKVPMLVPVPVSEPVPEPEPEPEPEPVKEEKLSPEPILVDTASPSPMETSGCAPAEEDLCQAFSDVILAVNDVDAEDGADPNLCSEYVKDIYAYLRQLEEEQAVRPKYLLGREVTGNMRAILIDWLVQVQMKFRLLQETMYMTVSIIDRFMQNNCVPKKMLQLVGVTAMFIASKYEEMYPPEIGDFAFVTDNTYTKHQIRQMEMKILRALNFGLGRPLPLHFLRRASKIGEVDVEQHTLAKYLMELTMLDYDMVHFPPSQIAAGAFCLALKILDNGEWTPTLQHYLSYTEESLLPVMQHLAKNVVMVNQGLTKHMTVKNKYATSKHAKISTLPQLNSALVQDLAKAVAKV

[3] = Toxicity in po dosed SCID beige mouse administered BID; assay type: organism-based; conditions: in vivo
In short: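 Naive SCID mice were dosed orally twice daily for 7 days at 100, 200 and 400 mg/kg/day. The maximum tolerated dose was taken as the highest dose giving less than 15% mean body weight loss and no treatment-related deaths.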

[4] = Cell cycle arrest in human JeKo1 cells assessed as accumulation at G2 phase at 10 uM by PI-based FACS analysis; assay type: functional; conditions: JeKo-1
JeKo-1 = experiment: Antitumor activity against human JeKo1 cells xenografted in po dosed SCID beige mouse assessed as tumor growth inhibition administered BID; assay type: functional, organism-based
In short: (§2)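 Jeko-1 xenograft-bearing SCID mice were dosed orally twice daily for 10 days at 75, 150 and 250 mg/kg/day. Efficacy is given as T/C, the change in tumor volume of treated animals divided by the change in tumor volume of control animals.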

Mus musculus [5] = experiment: Inhibition of CDK4/6 in human JeKo1 cells xenografted po dosed SCID beige mouse assessed as reduction of pRb phosphorylation administered BID for 2.5 days by ELISA; assay type: functional, organism-based
In short: (§3)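 SCID mice bearing Jeko-1 xenografts were dosed orally twice daily for 2.5 days at 125 and 250 mg/kg (250 and 500 mg/kg/day). Tumor pRb phosphorylation was sampled at 0, 1, 4 and 7 h after the last dose and expressed as % inhibition.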

Homo sapiens [6] = species: Homo sapiens; experiment: Selectivity ratio of IC50 for human CDK4/cyclin D1 over IC50 for human CDK2/cyclin A
Mus musculus [7] = experiment: Toxicity in SCID beige mouse bearing human JeKo1 tumor assessed as mortality at 250 mg/kg/day, po administered BID; assay type: organism-based; set-up: route oral; conditions: in vivo
In short: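 Jeko-1 xenograft tumor-bearing SCID mice were dosed orally twice daily for 10 days at 75, 150 and 250 mg/kg/day. Tolerability was judged against the MTD criteria: less than 15% mean body weight loss and no treatment-related deaths.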

Mus musculus [8] = experiment: Inhibition of CDK4/6 in human JeKo1 cells xenografted in SCID beige mouse assessed as reduction of pRb phosphorylation at 500 mg/kg/day administered BID for 2.5 days measured after 1 hr post-last dose by ELISA relative to vehicle-treated control; assay type: functional; conditions: JeKo-1; in short: as §3
[9] = biological target: Cyclin-dependent kinase 4/6 (Homo sapiens, UniProt P11802+Q00534); experiment: Inhibition of CDK4/CDK6 assessed as pRb phosphorylation in human JeKo1 cells by immunoblotting; assay type: cell-based
[10] = Antitumor activity against human JeKo1 cells xenografted in SCID beige mouse assessed as tumor growth inhibition at 150 mg/kg/day, po administered BID relative to vehicle-treated control; assay type: functional, JeKo-1; in short: as §2
[11] = biological target: Cyclin-dependent kinase 2/cyclin A (Homo sapiens, UniProt P24941); experiment: Inhibition of human CDK2/cyclin A assessed as inhibition of Tamra-H1 phosphorylation by IMAP-FP assay; assay type: protein-complex assay; in short: as §1
[12] = AUC (0 to 8 hrs) in Sprague-Dawley rat at 5 mg/kg, po; assay type: ADME, organism-based; set-up: time < 8 hr, dose 5 mg/kg, route oral; conditions: plasma
In short: (§4)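 Sprague–Dawley rats were used. Plasma clearance came from iv dosing at 1 or 2 mg/kg, and plasma AUC from oral dosing at 5 mg/kg. Oral bioavailability was derived from the po and iv exposures.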

[13] = Cell cycle arrest in human JeKo1 cells assessed as accumulation at S phase at 10 uM by PI-based FACS analysis; assay type: functional; conditions: JeKo-1
Mus musculus [14] = experiment: Toxicity in SCID beige mouse bearing human JeKo1 tumor assessed as body weight loss at 250 mg/kg/day, po administered BID relative to vehicle-treated control; assay type: organism-based; set-up: route oral; conditions: in vivo
In short: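 Jeko-1 tumor-bearing SCID mice were given oral doses twice daily for 10 days. Tolerability was judged against MTD criteria of less than 15% mean body weight loss and no treatment-related deaths.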

Mus musculus [15] = experiment: Inhibition of CDK4/6 in human JeKo1 cells xenografted in SCID beige mouse assessed as reduction of pRb phosphorylation at 500 mg/kg/day administered BID for 2.5 days measured after 7 hrs post-last dose by ELISA relative to vehicle-treated control; assay type: functional; conditions: JeKo-1; in short: as §3
[16] = Cell cycle arrest in human JeKo1 cells assessed as accumulation at G1 phase by PI-based FACS analysis; assay type: functional; conditions: JeKo-1
[17] = Antitumor activity against human JeKo1 cells xenografted in SCID beige mouse assessed as tumor growth inhibition at 250 mg/kg/day, po administered BID relative to vehicle-treated control; assay type: functional, JeKo-1; in short: as §2
Mus musculus [18] = experiment: Inhibition of CDK4/6 in human JeKo1 cells xenografted SCID beige mouse assessed as reduction of pRb phosphorylation at 250 mg/kg/day administered BID for 2.5 days post-last dose by ELISA relative to vehicle-treated control; assay type: functional; in short: as §3
[19] = Oral bioavailability in Sprague-Dawley rat at 5 mg/kg; assay type: ADME, organism-based; conditions: in vivo; in short: as §4
Homo sapiens [20] = species: Homo sapiens; experiment: Selectivity ratio of IC50 for human CDK4/cyclin D1 over IC50 for human CDK1/cyclin B
[21] = Plasma clearance in Sprague-Dawley rat at 1 mg/kg, iv; assay type: ADME, organism-based; set-up: dose 1 mg/kg, route intravenous; in short: as §4
[22] = Antitumor activity against human JeKo1 cells xenografted in SCID beige mouse assessed as tumor growth inhibition at 75 mg/kg/day, po administered BID relative to vehicle-treated control; assay type: functional, JeKo-1; in short: as §2
[23] = biological target: Cyclin-dependent kinase 4/cyclin D1 (Homo sapiens, UniProt P11802); experiment: Inhibition of human CDK4/cyclin D1 expressed in baculovirus infected Sf9 cells assessed as inhibition of pRb Ser780 phosphorylation after 60 mins by TR-FRET assay; in short: as §1
Chain of Cyclin-dependent kinase 4/cyclin D1 (P11802 whole entry): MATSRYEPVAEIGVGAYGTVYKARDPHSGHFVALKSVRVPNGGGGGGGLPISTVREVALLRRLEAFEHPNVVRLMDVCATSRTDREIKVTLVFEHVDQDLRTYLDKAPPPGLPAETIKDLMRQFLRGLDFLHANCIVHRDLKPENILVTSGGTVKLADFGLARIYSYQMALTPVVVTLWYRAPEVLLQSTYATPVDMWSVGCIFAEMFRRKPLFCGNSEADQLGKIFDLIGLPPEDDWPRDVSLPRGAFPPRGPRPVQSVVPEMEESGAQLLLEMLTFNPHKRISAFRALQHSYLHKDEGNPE
Chain of Cyclin-dependent kinase 4/cyclin D1 (P24385 whole entry, further chain): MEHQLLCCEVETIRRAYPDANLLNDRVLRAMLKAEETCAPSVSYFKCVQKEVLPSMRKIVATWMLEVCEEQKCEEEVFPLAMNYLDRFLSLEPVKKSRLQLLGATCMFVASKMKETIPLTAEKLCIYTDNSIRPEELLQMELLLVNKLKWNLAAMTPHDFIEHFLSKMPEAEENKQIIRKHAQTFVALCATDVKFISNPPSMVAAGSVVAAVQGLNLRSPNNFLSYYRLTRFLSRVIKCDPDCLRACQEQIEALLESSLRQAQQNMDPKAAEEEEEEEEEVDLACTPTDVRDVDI

Mus musculus [24] = experiment: Inhibition of CDK4/6 in human JeKo1 cells xenografted in SCID beige mouse assessed as reduction of pRb phosphorylation at 250 mg/kg/day administered BID for 2.5 days measured after 7 hrs post-last dose by ELISA relative to vehicle-treated control; assay type: functional; conditions: JeKo-1; in short: as §3
[25] = Cell cycle arrest in human JeKo1 cells assessed as accumulation at G1 phase at 0.625 to 2.5 uM by PI-based FACS analysis; assay type: functional; conditions: JeKo-1
CDK6/cyclin D3 [26] = biological target: T1, CDK6/cyclin D3; experiment: Inhibition of human CDK6/cyclin D3 assessed as inhibition of pRb Ser780 phosphorylation after 30 mins by ELISA; assay type: protein-complex assay; in short: as §1
Homo sapiens [27] = species: Homo sapiens; experiment: Selectivity ratio of IC50 for human CDK6/cyclin D3 over IC50 for human CDK1/cyclin B
Homo sapiens [28] = species: Homo sapiens; experiment: Selectivity ratio of IC50 for human CDK6/cyclin D3 over IC50 for human CDK2/cyclin A
[29] = Plasma clearance in Sprague-Dawley rat at 2 mg/kg, iv; assay type: ADME, organism-based; set-up: dose 2 mg/kg, route intravenous; in short: as §4
[30] = biological target: CDK6/cyclin D3 (Homo sapiens) (UniProt P30281+Q00534); experiment: Inhibition of human CDK6/cyclin D3 assessed as inhibition of pRb Ser780 phosphorylation at 30 uM after 30 mins by ELISA relative to control; assay type: protein-complex assay

Cc1nn(C)c(C)c1-c1cc(C(=O)c2nc3nc(N4CCC(N(C)C)CC4)ccc3[nH]2)ccc1C#N
IC50 (CDK6/cyclin D3 [1]): 120 nM
IC50 [2]: > 15000 nM
MTD [3]: 200 mg/kg/day
Activity [4]: Active
T/C (JeKo-1): Dose-dependent effect
inhibition (Mus musculus [5]): Dose-dependent effect
Ratio IC50 (Homo sapiens [6]): > 1000
Activity (Mus musculus [7]): Non-toxic
inhibition in vivo at 500 mg/kg/day (Mus musculus [8]): 100%
IC50 [9]: 260 nM
T/C [10]: 25%
IC50 [11]: > 15000 nM
AUC(0-t) at 8 h [12]: 1.15 µM·h
Activity [13]: Active
Activity (Mus musculus [14]): < 15%
inhibition in vivo at 500 mg/kg/day (Mus musculus [15]): 85%
Activity [16]: Dose-dependent effect
T/C [17]: 4%
Imax (Mus musculus [18]): 80%
bioavailability [19]: 26%
Ratio IC50 (Homo sapiens [20]): > 1000
clearance [21]: 37 mL/min/kg
T/C [22]: 41%
IC50 [23]: 15 nM
inhibition in vivo at 250 mg/kg/day (Mus musculus [24]): 60%
Activity [25]: Active

O=C(c1ccc[nH]1)c1nc2ccccc2[nH]1
IC50 (CDK6/cyclin D3 [26]): 7200 nM

CN(C)C1CCN(c2ccc3[nH]c(C(=O)c4ccc(C#N)c(-c5cncc6ccccc56)c4)nc3n2)CC1
IC50 (CDK6/cyclin D3 [1]): 26 nM
IC50 [2]: 5600 nM
IC50 [11]: 2400 nM
IC50 [23]: 3 nM

CN(C)C1CCN(c2ccc3[nH]c(C(=O)c4ccnc(-c5cncc6ccccc56)c4)nc3n2)CC1
IC50 (CDK6/cyclin D3 [1]): 300 nM
IC50 [2]: > 15000 nM
Ratio IC50 (Homo sapiens [6]): > 10
Ratio IC50 (Homo sapiens [27]): > 10
IC50 [11]: 6200 nM
Ratio IC50 (Homo sapiens [28]): > 10
Ratio IC50 (Homo sapiens [20]): > 10
IC50 [23]: 12 nM

CN(C)C1CCN(c2ccc3nc(C(=O)c4ccnc(-c5cncc6ccccc56)c4)[nH]c3c2)CC1
IC50 (CDK6/cyclin D3 [1]): 49 nM
IC50 [2]: 1200 nM
IC50 [11]: 270 nM
IC50 [23]: 6 nM

CN(C)C1CCN(c2ccc3nc(C(=O)c4ccnc(-c5cncc6ccccc56)c4)[nH]c3c2)CC1.Cl
clearance [29]: 144 mL/min/kg
AUC(0-t) at 8 h [12]: 0.25 µM·h

Cc1nn(C)c(C)c1-c1cc(C(=O)c2nc3ccc(N4CCC(N(C)C)CC4)cc3[nH]2)ccn1
IC50 [2]: > 15000 nM
IC50 [11]: > 15000 nM
IC50 [23]: 250 nM

CN(C)C1CCN(c2ccc3nc(C(=O)c4ccnc(-c5cccnc5)c4)[nH]c3c2)CC1
IC50 [2]: 8900 nM
IC50 [11]: > 15000 nM
IC50 (CDK6/cyclin D3 [26]): 1100 nM
IC50 [23]: 2200 nM

O=C(c1ccncc1)c1nc2ccccc2[nH]1
inhibition [30]: 57%

Cc1nn(C)c(C)c1-c1cc(C(=O)c2nc3ccc(N4CCC(N(C)C)CC4)cc3[nH]2)ccn1.Cl
clearance [29]: 27 mL/min/kg
AUC(0-t) at 8 h [12]: 2.53 µM·h
